We go through two compounds from BindingDB's records for doi:10.1021/jm049010r (University of Florida, 2005).

The test has as its target Melanocortin receptor 4 (Mus musculus, UniProt P56450). Kind of test: Effective concentration for mouse Melanocortin-4 receptor. An outline of the steps: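 HEK-293 cells stably expressing mouse melanocortin receptors (G418-selected) were transiently transfected with a CRE/β-galactosidase reporter. Lysates were incubated with ONPG at 37° and read at OD405. Signals were normalized to relative protein (OD595) and to forskolin response. EC50 came from nonlinear least-squares fits of duplicate experiments in quadruplet or more.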

Structures are written as SMILES.

Melanocortin receptor 4, sequence (P56450 whole entry): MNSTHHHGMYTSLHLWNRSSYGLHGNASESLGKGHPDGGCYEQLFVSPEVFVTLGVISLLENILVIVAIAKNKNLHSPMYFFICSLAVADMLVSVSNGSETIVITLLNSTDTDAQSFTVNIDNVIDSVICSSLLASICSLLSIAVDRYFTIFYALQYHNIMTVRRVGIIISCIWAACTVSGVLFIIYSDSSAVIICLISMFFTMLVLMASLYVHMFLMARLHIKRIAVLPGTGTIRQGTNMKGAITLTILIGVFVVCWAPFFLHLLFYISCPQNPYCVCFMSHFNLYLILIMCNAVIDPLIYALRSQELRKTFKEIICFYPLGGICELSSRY

A word on the EC50: it is the concentration at which the effect is half-maximal. `C[C@@H]1NC(=O)[C@H](CC(N)=O)NC(=O)[C@H](Cc2c[nH]c3ccccc23)NC(=O)[C@H](CCCNC(=N)N)NC(=O)[C@@H](Cc2cccc3ccccc23)NC(=O)[C@H](Cc2cnc[nH]2)NC(=O)[C@@H](NC(=O)[C@@H](N)Cc2ccc(O)cc2)CC(=O)N([C@@H](Cc2ccc(O)cc2)C(N)=O)C(C)(C(=O)O)NC(=O)[C@H](Cc2ccccc2)NC1=O` (some centres not stated) registered an EC50 of 0.57 nM.
The figure for `C[C@@H]1NC(=O)[C@H](CC(N)=O)NC(=O)[C@H](Cc2c[nH]c3ccccc23)NC(=O)[C@H](CCCNC(=N)N)NC(=O)[C@@H](Cc2ccc(-c3ccccc3)cc2)NC(=O)[C@H](Cc2cnc[nH]2)NC(=O)[C@@H](NC(=O)[C@@H](N)Cc2ccc(O)cc2)CC(=O)N([C@@H](Cc2ccc(O)cc2)C(N)=O)C(C)(C(=O)O)NC(=O)[C@H](Cc2ccccc2)NC1=O` (some centres not stated) is 0.57 nM.
